Reference: the RNAGym collection of RNA variant scans (doi:10.1126/science.aae0568)
This sample holds only a part of the variants without activity.

B1: tRNA (parent)
chain: GUUCCGUUGGCGUAAUGGUAACGCGUCUCCCUCCUAAGGAGAAGACUGCGGGUUCGAGUCCCGUACGGAACG

Variants of: B1
Assay: yeast fitness relative to wild type (ratio to wild type); higher = fitter; tRNA-Arg(CCU), competitive growth, 37 C, YPD
Outline: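 Gene amplicons from the start population and from each of six end populations were read by 100-nucleotide paired-end sequencing. Those end populations came from pooled Saccharomyces cerevisiae strains carrying tRNA-Arg(CCU) gene variants at the native locus, competed in YPD at 37°C for 24 hours. Fitness relative to wild type was worked out from changes in genotype frequencies. Genotypes needed ≥ 100 starting reads, and estimates < 0.5 were set to 0.5.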

| Variant | yeast fitness |
| --- | --- |
| U3C C11A C31A A42G G68C | ≤ 0.5 |
| U3C C60A | 0.619 |
| U3C U13A C31U G41A A70C | 0.639 |
| U3C C11U A40U G58A | 0.627 |
| U3C G9A A57G A65U | ≤ 0.5 |
| U3C C24U U26C G63A A65G | ≤ 0.5 |
| U3C U8G U32A C33G U53A A69C | ≤ 0.5 |
| U3C G6A G18C C30U C31U G48A C55G G67A | ≤ 0.5 |
| U3C C31U G67C | 0.797 |
| U3C G23A U35G A42G | ≤ 0.5 |
| U3C U16G U19A A43C A57U A69C | ≤ 0.5 |
| U3C C31U C49U | 0.919 |
| U3C C31U G48A | 0.734 |
| U3C U8C C11A U32G C61A C62A | ≤ 0.5 |
| U3C U13G A70G | 0.698 |
| U3C G38C A65U C66U | 0.555 |
| U3C G9C C11U C30G A43C | 0.519 |
| U3C C22G G25A | 1.02 |
| U3C U7A A20G C31U A57C G67C | ≤ 0.5 |
| U3C U16G C30U C33U U47C | ≤ 0.5 |
| U3C C22G A70U | 0.8 |
| U3C C55G | 0.619 |
| U3C C22G C29A A42C | ≤ 0.5 |
| U3C G10C C27U | ≤ 0.5 |

| Variant | yeast fitness |
| --- | --- |
| U3C C29G C46U C49U U59G A65U G68A | ≤ 0.5 |
| U3C C49G U59A | ≤ 0.5 |
| U3C C30A G51A | 0.602 |
| U3C C5G U19G C31A C46A G56A A57U | ≤ 0.5 |
| U3C G9A G17A | 0.798 |
| U3C C22G C62U | 0.64 |
| U3C G48C G67C | ≤ 0.5 |
| U3C G23C C27G G39A C66U | ≤ 0.5 |
| U3C C27G C33U A43U | ≤ 0.5 |
| U3C U7A G44C C61U C62U G63C U64A C66U A69G | ≤ 0.5 |
| U3C C30A A65G | 0.702 |
| U3C G18A U32G A43C G51A | 0.626 |
| U3C C27U A69U | 0.806 |
| U3C C31G U59A | ≤ 0.5 |
| U3C U13A A45C G48A U64C | 0.57 |
| U3C C31G U32C G38C C46G G48C G68C | ≤ 0.5 |
| U3C C24G A43C G48A G58A G68C | ≤ 0.5 |
| U3C C34A G44A U54A | ≤ 0.5 |
| U3C C46U | 0.892 |
| U3C C30G A43C C60G C66G A69G | ≤ 0.5 |
| U3C G9C C11U C30G A43C U64C | ≤ 0.5 |
| U3C G25C G41C C46U A65U | ≤ 0.5 |
| U3C G10A A40C C55G | ≤ 0.5 |
| U3C C24A C62A A65C | ≤ 0.5 |

| Variant | yeast fitness |
| --- | --- |
| U3C C22G A69U | 0.667 |
| U3C U13C C24U G52A G56A | ≤ 0.5 |
| U3C C46U U54A | ≤ 0.5 |
| U3C C5G C61U | ≤ 0.5 |
| U3C C5G C34U | ≤ 0.5 |
| U3C C5U A37G A43C C62U | ≤ 0.5 |
| U3C G38A C61U | 0.564 |
| U3C C11U C31U | 0.782 |
| U3C G12A C31G U59A | 0.537 |
| U3C U13A A20C C30G C31A U54A C55U | 0.521 |
| U3C G12A A45U A69C | ≤ 0.5 |
| U3C U7C U35C | 0.505 |
| U3C C62G G68A | ≤ 0.5 |
| U3C U8C A57C | ≤ 0.5 |
| U3C U8G U28G C31A C61U | ≤ 0.5 |
| U3C C62G | 0.853 |
| U3C U19C A20G | 0.663 |
| U3C C31U A70G | 0.812 |
| U3C G12C A37U G51A C62U | 0.607 |
| U3C U13C U16A A45G C61A U64C | ≤ 0.5 |
| U3C U16A C30U A40C | ≤ 0.5 |
| U3C C24G | 0.642 |
| U3C G9A A69C | 0.905 |
| U3C G12A A37C A45U G48C C66U G67C A70G | ≤ 0.5 |

| Variant | yeast fitness |
| --- | --- |
| U3C G12A C30U G44A C61U | ≤ 0.5 |
| U3C G10C C11G C24G | ≤ 0.5 |
| U3C G6A G18C A45U G68A | ≤ 0.5 |
| U3C C31U A42G | 0.798 |
| U3C G50A G68C | 0.609 |
| U3C C22G C61U A65U | 0.596 |
| U3C C5U C22U A40U A43U | ≤ 0.5 |
| U3C C31G | 0.86 |
| U3C C31U | 0.891 |
| U3C G9A A65G | 0.888 |
| U3C G51C C66U | ≤ 0.5 |
| U3C U13A A20C C30G C31A | ≤ 0.5 |
| U3C C11A C31A | 0.556 |
| U3C C30A A69U | 0.745 |
| U3C G39C G63A | 0.533 |
| U3C C31U U47C | 0.864 |
| U3C C30G | 0.677 |
| U3C G10C C30U U54A | ≤ 0.5 |
| U3C G44C U59A | ≤ 0.5 |
| U3C U19A A69U | 0.865 |
| U3C C27U G58C A69C | 0.793 |
| U3C C11U A14C A21U A36C G58C | 0.562 |
| U3C G12C A37U G51A C62U G63A | ≤ 0.5 |
| U3C G44A | 0.993 |

| Variant | yeast fitness |
| --- | --- |
| U3C G44C | 0.908 |
| U3C G39C | 0.695 |
| U3C G6C | 0.753 |
| U3C G6A | 0.866 |
| U3C C61G | 0.604 |
| U3C C61U | 0.847 |
| U3C C62U G67A | 0.587 |
| U3C G23A C30U C33A G41C A42U | ≤ 0.5 |
| U3C C11A C27G C33A A43C C46A A70U | 0.528 |
| U3C U8C G9A A69U | 0.564 |
| U3C C24G C61U | 0.528 |
| U3C G56C | 0.67 |
| U3C C34U U53C | ≤ 0.5 |
| U3C C29G G38A A43G G50A | ≤ 0.5 |
| U3C G9C C11U C30G A43C C55U | ≤ 0.5 |
| U3C C11U C46U | 1.1 |
| U3C G44C C60G | 0.562 |
| U3C C11A C31A G68C | 0.582 |
| U3C G38C A57U A70G | 0.622 |
| U3C C27U C30U U53A A69C | ≤ 0.5 |
| U3C C31G G67U | ≤ 0.5 |
| U3C U7G A14C C31A G50A G52C A65C | ≤ 0.5 |
| U3C C31U A69U | 0.782 |
| U3C C27G C49G | ≤ 0.5 |

| Variant | yeast fitness |
| --- | --- |
| U3C G23C C62G | 0.535 |
| U3C C46A G48A C66U | 0.629 |
| U3C G6A C30U G39A A45G C46U C49G | ≤ 0.5 |
| U3C C30A C61U | 0.678 |
| U3C G25C A37U G44A | 0.705 |
| U3C U8C A14G U28G A36U C46U U47C C61U | 0.553 |
| U3C C27G C49A A70G | 0.593 |
| U3C C27G G48C | 0.522 |
| U3C G63A A70U | 0.655 |
| U3C C29G C30G A37C G39A | ≤ 0.5 |
| U3C U19A G50C C62G C66U | 0.575 |
| U3C G12A U28C A37C A45U G48C | ≤ 0.5 |
| U3C C11U G18C C66U | 0.516 |
| U3C C24G G50C G68C | ≤ 0.5 |
| U3C G9C C11U C29G C30A U64G A69C | ≤ 0.5 |
| U3C G12A C49U | 0.569 |
| U3C G6C A14U G25A G38A U47A A69C | ≤ 0.5 |
| U3C C27G G39A C46U G67A | ≤ 0.5 |
| U3C G6A A14G G18C C30U C31U G48A C55G | ≤ 0.5 |
| U3C G41C | 0.824 |
| U3C G41A | 0.879 |
| U3C U13A A40C | ≤ 0.5 |
| U3C G9A G68A | 0.843 |
| U3C U16G A21C G25C A37C A40U | ≤ 0.5 |

| Variant | yeast fitness |
| --- | --- |
| U3C G12A C29G C34U A36C G56C | ≤ 0.5 |
| U3C U19A G52A U59C C66A G67A | ≤ 0.5 |
| U3C C46U A65U | 0.739 |
| U3C C30U G38A G44C U54A | ≤ 0.5 |
| U3C C5U C33G C34U G38C U47A | ≤ 0.5 |
| U3C C62U U64A | ≤ 0.5 |
| U3C G39A G67U | ≤ 0.5 |
| U3C C24A C55A | ≤ 0.5 |
| U3C G12A U28C G48C G63C | ≤ 0.5 |
| U3C C46G A69U | 0.807 |
| U3C U19A A43G | 0.677 |
| U3C U13A A20C C30G C31A G67C | ≤ 0.5 |
| U3C C49U | 0.891 |
| U3C U19A G68A | 0.698 |
| U3C C34A G52A | ≤ 0.5 |
| U3C C24U C62U | 0.725 |
| U3C G17C A40G U54C | 0.59 |
| U3C C11G A37G | 0.563 |
| U3C G12A A37C A45U G48C | 0.591 |
| U3C C46G C62A | 0.564 |
| U3C U13C C24U G52A G68A | ≤ 0.5 |
| U3C C11U U53C | 0.588 |
| U3C U16G U19A A43C C49U A57U | ≤ 0.5 |
